Results published in ChEMBL document CHEMBL1147759, “Substituted indanylacetic acids as PPAR-alpha-gamma activators” (Bioorg Med Chem Lett, 2006).

What was measured:
[1] = molecular target: T1, Peroxisome proliferator-activated receptor gamma (Homo sapiens, UniProt P37231); test: Activity against PPAR gamma in human by FRET assay
T1 sequence (P37231 whole entry): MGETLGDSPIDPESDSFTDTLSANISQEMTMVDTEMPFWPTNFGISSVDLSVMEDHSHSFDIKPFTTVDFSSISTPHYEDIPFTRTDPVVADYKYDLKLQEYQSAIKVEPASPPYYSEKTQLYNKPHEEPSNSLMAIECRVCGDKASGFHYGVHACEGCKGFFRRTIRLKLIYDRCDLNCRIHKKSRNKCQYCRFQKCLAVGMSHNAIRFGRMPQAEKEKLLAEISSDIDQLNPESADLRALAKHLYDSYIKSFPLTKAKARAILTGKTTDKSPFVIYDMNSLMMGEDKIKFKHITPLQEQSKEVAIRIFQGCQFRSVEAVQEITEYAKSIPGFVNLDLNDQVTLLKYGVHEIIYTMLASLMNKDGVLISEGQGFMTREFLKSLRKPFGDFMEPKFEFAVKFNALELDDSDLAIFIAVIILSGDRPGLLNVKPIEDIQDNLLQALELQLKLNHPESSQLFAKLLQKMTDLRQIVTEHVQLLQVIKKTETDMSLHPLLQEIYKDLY

[2] = molecular target: T2, Peroxisome proliferator-activated receptor alpha (Homo sapiens, UniProt Q07869); test: Activity against PPAR alpha in human by FRET assay
T2 sequence (Q07869 whole entry): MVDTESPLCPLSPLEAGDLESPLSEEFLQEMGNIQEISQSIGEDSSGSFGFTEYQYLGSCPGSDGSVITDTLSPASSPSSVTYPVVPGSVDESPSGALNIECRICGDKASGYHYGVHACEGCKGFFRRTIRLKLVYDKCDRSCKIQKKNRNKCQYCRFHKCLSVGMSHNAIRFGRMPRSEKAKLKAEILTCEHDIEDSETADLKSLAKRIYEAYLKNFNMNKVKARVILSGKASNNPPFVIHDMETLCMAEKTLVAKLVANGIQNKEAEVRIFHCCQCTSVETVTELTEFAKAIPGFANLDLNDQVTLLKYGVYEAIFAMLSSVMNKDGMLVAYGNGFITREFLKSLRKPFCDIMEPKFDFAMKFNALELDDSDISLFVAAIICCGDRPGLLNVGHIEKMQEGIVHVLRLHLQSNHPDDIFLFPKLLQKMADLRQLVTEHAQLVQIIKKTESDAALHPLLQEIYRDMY
Method in brief: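 Human PPAR-α ligand-binding domain (GST-tagged), incubated with compound, europium-labelled anti-GST antibody, biotinylated CREB-binding protein co-activator and streptavidin-APC. Time-resolved FRET read with excitation at 340 nm and emission at 615 and 640 nm. EC50 taken as the mean of at least three experiments.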

[3] = test system: Mus musculus; test: Increase in serum HDL in male hApoA1 mice administered at 10 mg/kg, po; format: functional
Method in brief: (§1)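 Male hApoA1 transgenic mice, n = 16 per group, had ad lib water and chow. They were dosed by oral gavage once daily for eight days in 0.5% methylcellulose vehicle, with vehicle controls. Serum lipid changes are compared with vehicle.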

[4] = AUC in male hApoA1 transgenic mice administered at 3 mg/kg, po; format: ADME, organism-based; design: dose 3 mg/kg, route oral; conditions: mouse, plasma
[5] = test system: Mus musculus; test: Decrease in serum triglyceride level in male hApoA1 mice administered at 30 mg/kg; format: functional; design: scale not given: the % may be the effect or the level left; method in brief: as §1
[6] = AUC in male db/db mice administered at 3 mg/kg, po; format: ADME, organism-based; design: dose 3 mg/kg, route oral; conditions: mouse, plasma
[7] = Cmax in male hApoA1 transgenic mice administered at 3 mg/kg, po; format: ADME, organism-based; design: dose 3 mg/kg, route oral; conditions: mouse, in vivo
[8] = Cmax in male db/db mice administered at 3 mg/kg, po; format: ADME, organism-based; design: dose 3 mg/kg, route oral; conditions: mouse, in vivo
[9] = test system: Mus musculus; test: Decrease in serum triglyceride level in male hApoA1 mice administered at 10 mg/kg; format: functional; design: scale not given: the % may be the effect or the level left; method in brief: as §1
[10] = test system: Mus musculus; test: Decrease in blood glucose level in male db/db mice administered at 10 mg/kg, po; format: functional; design: scale not given: the % may be the effect or the level left
Method in brief: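 Given by oral gavage once daily for 14 days in 0.5% methylcellulose vehicle, with vehicle-dosed controls. After the last dose the mice were euthanized and blood was collected for glucose measurement. The decrease is expressed relative to vehicle.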

[11] = test system: Mus musculus; test: Increase in serum HDL in male hApoA1 mice administered at 30 mg/kg, po; format: functional; method in brief: as §1

EC50 [1] [nM] | EC50 [2] [nM] | Structure (SMILES) | other results
> 10000 | > 10000 | CCC(C(=O)O)C1CCc2cc(OCCc3c(C)noc3C)ccc21 (stereo not drawn) | 
177 | 5790 | Cc1oc(-c2ccccc2)nc1CCOc1ccc2c(c1)CCC2C(CC(F)(F)F)C(=O)O (stereo not drawn) | 
30 | 78 | CC[C@H](C(=O)O)[C@@H]1CCc2cc(OCCc3nc(-c4ccc(C)cc4)oc3C)ccc21 | Activity [3]: 15%; AUC [4]: 8060 ng·h/mL; Activity [5]: 60%; AUC [6]: 11600 ng·h/mL; Cmax [7]: 2550 ng/mL; Cmax [8]: 2980 ng/mL; Activity [9]: 45%; Activity [10]: 45%; Activity [11]: 30%
1860 | > 10000 | Cc1oc(-c2ccccc2)nc1CCOc1ccc2c(c1)CCC2C(C(=O)O)C(=O)O (stereo not drawn) | 
52 | 3890 | CCCC(C(=O)O)C1CCc2cc(OCCc3nc(-c4ccccc4)oc3C)ccc21 (stereo not drawn) | 
5640 | 6000 | Cc1oc(-c2ccccc2)nc1CCOc1ccc2c(c1)CCC2C(C)(C)C(=O)O (stereo not drawn) | 
> 10000 | > 10000 | CCC(C(=O)O)C1CCc2cc(OCCn3ncc4ccccc4c3=O)ccc21 (stereo not drawn) | 
> 10000 | 1040 | CCC(C(=O)O)C1CCc2cc(OCCc3noc(-c4ccccc4)n3)ccc21 (stereo not drawn) | 
45 | 670 | COC(C(=O)O)C1CCc2cc(OCCc3nc(-c4ccccc4)oc3C)ccc21 (stereo not drawn) | 
> 10000 | > 10000 | CCC(C(=O)O)C1CCc2cc(OCCc3c(-c4ccccc4)noc3C)ccc21 (stereo not drawn) | 
9560 | 7260 | Cc1oc(-c2ccccc2)nc1CCOc1ccc2c(c1)CCC2C(C(=O)O)c1ccccc1 (stereo not drawn) | 
68 | 308 | CCOC(=O)C(C(=O)O)C1CCc2cc(OCCc3nc(-c4ccccc4)oc3C)ccc21 (stereo not drawn) | 
85 | 979 | CCC(C(=O)O)C1CCc2cc(OCCc3nc(-c4ccccc4)sc3C)ccc21 (stereo not drawn) | 
3180 | > 10000 | Cc1oc(-c2ccccc2)nc1CCOc1ccc2c(c1)CCC2C(CCCc1ccccc1)C(=O)O (stereo not drawn) | 
42 | 141 | CCC(C(=O)O)C1CCc2cc(OCCc3nc(-c4ccccc4)oc3C)ccc21 (stereo not drawn) | 
12 | 500 | CCOC(C(=O)O)C1CCc2cc(OCCc3nc(-c4ccccc4)oc3C)ccc21 (stereo not drawn) | 
154 | 37 | CCC(C(=O)O)C1CCc2cc(OCCc3nc(-c4ccc(F)cc4)oc3C)ccc21 (stereo in doubt) | 
131 | 29 | CCC(C(=O)O)C1CCc2cc(OCCc3nc(-c4ccc(Cl)c(Cl)c4)oc3C)ccc21 (stereo in doubt) | 
59 | 137 | CCC(C(=O)O)C1CCc2cc(OCCc3nc(-c4ccc(F)cc4)oc3C)ccc21 (stereo in doubt; 54) | 
94 | 91 | CCC(C(=O)O)C1CCc2cc(OCCc3nc(-c4ccc(Cl)c(Cl)c4)oc3C)ccc21 (stereo in doubt; 66) | 

Structure (SMILES) | EC50 [1] [nM] | EC50 [2] [nM] | other results
CCC(C(=O)O)C1CCc2cc(OCCn3nc(-c4ccccc4)cc3C)ccc21 (stereo not drawn) | 196 | 232 | 
Cc1oc(-c2ccccc2)nc1CCOc1ccc2c(c1)CCC2C(C(=O)O)C1CC1 (stereo not drawn) | 160 | 795 | 
